The source of these data is ChEMBL document CHEMBL1821568, “Conjugates of 3α-methoxyserrat-14-en-21β-ol (PJ-1) and 3β-methoxyserrat-14-en-21β-ol (PJ-2) as cancer chemopreventive agents” (Eur J Med Chem, 2011).

In general, IC50 refers to the concentration that gives 50% inhibition.

For series [1], the system named is Raji. As to the kind of experiment: Inhibition of TPA-induced EBV-early antigen activation in human Raji cells assessed as EA activation at 1000 molar ratio after 48 hrs relative to control. The conditions noted are these: human gammaherpesvirus 4. On the set-up: scale not given: the % may be the effect or the level left. It counts as cell-based. Put shortly: (§1)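 Raji cells (non-producer sub-line, spontaneous EA under 0.1%) at 1×10^6/mL, incubated 37 °C for 48 h with n-butyric acid (4 mmol), TPA (32 pmol in DMSO) and compound in DMSO. Dose expressed as mol ratio to TPA (1000, 500, 100, 10). EA-positive cells were detected by indirect immunofluorescence with NPC patient serum, at least 500 cells counted. Assays were run in triplicate. Results are relative to butyrate+TPA control (100%). IC50 given in nM.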

The test system of series [2] is Raji. In words: Inhibition of TPA-induced EBV-early antigen activation in human Raji cells assessed as EA activation at 500 molar ratio after 48 hrs relative to control. It is filed as cell-based. On the set-up: scale not given: the % may be the effect or the level left. The conditions noted are these: human gammaherpesvirus 4. In a few lines: as §1
Series [3] deals with Raji. In words: Inhibition of TPA-induced EBV-early antigen activation in human Raji cells assessed as EA activation at 100 molar ratio after 48 hrs relative to control. It is filed as cell-based. The conditions noted are these: human gammaherpesvirus 4. In a few lines: as §1
The subject of series [4] is Raji. In words: Inhibition of TPA-induced EBV-early antigen activation in human Raji cells assessed as EA activation at 10 molar ratio after 48 hrs relative to control. It counts as cell-based. On the set-up: scale not given: the % may be the effect or the level left. The conditions noted are these: human gammaherpesvirus 4. Put shortly: as §1
Series [5] is described as follows: Cytotoxicity against human Raji cells carrying EBV genome assessed as cell viability at 1000 molar ratio by trypan blue staining method. It counts as cell-based. The conditions noted are these: read-out: Activity. In a few lines:
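Raji cells (EBV genome-carrying, in RPMI-1640 with 10% FBS) at 1×10^6/mL, incubated 48 h at 37 °C with n-butyric acid (4 mmol), TPA (32 pmol) and test compound in DMSO. Viability scored by Trypan Blue staining. Molar ratio means mol of compound per mol of TPA (32 pmol).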

Series [6] is described as follows: Inhibition of TPA-induced EBV-early antigen activation in human Raji cells assessed as EA activation after 48 hrs. It counts as cell-based, human gammaherpesvirus 4. In a few lines:
as §1

With `CO[C@H]1CC[C@@]2(C)[C@@H](CC[C@@]3(C)CC4=CC[C@H]5C(C)(C)[C@H](OC(=O)CCC(=O)O)CC[C@]5(C)[C@H]4CC[C@@H]32)C1(C)C`, the Activity was 0% with Raji [1], 33.6% in the series with Raji [2] and 93.8% in the series on Raji [4]. For the same compound, in the series on Raji [3], the EA activation relative to control came out at 69.5%. In addition, in series [5], the viability at 1000 molar ratio is 60%. Also, in series [6], the IC50 amounted to 0.285 µM.
Consider `CO[C@H]1CC[C@@]2(C)[C@@H](CC[C@@]3(C)CC4=CC[C@H]5C(C)(C)[C@H](OC(=O)CCC(=O)Oc6ccc(-c7coc8cc(O)cc(O)c8c7=O)cc6)CC[C@]5(C)[C@H]4CC[C@@H]32)C1(C)C`, for which the Activity in the series on Raji [1] came to 12%; in the series on Raji [2], 45.2%; in the series on Raji [4] it was 100%. Moreover, the EA activation relative to control in the series with Raji [3] worked out at 79.6%. Further, the viability at 1000 molar ratio in series [5] was found to be 60%. Further, the IC50 in series [6] stood at 0.455 µM.
With `CO[C@H]1CC[C@@]2(C)[C@@H](CC[C@@]3(C)CC4=CC[C@H]5C(C)(C)[C@H](OC(=O)CCC(=O)Oc6ccc([C@@H]7CC(=O)c8c(O)cc(O)cc8O7)cc6)CC[C@]5(C)[C@H]4CC[C@@H]32)C1(C)C`, the values for the Activity in the series with Raji [1], with Raji [2] and with Raji [4] were 14%, 47.3% and 100%, respectively. The EA activation relative to control with Raji [3] turned out to be 80%. In series [5], the viability at 1000 molar ratio was 60%. The IC50 in series [6] amounted to 0.47 µM.
On to `CO[C@@H]1CC[C@@]2(C)[C@@H](CC[C@@]3(C)CC4=CC[C@H]5C(C)(C)[C@H](OC(=O)CCC(=O)Oc6ccc(-c7coc8cc(O)ccc8c7=O)cc6)CC[C@]5(C)[C@H]4CC[C@@H]32)C1(C)C`, for which the Activity amounted to 15.8% with Raji [1], 50.3% with Raji [2] and 100% with Raji [4]. The EA activation relative to control in the series with Raji [3] came out at 83.4%. In series [5], the viability at 1000 molar ratio was found to be 60%. In addition, the IC50 in series [6] came to 0.498 µM.
On to `CC1(C)CC[C@]2(C(=O)O)CC[C@]3(C)C(=CC[C@@H]4[C@@]5(C)CC[C@H](O)C(C)(C)[C@@H]5CC[C@]43C)[C@@H]2C1` [OLEANOLIC_ACID], for which the results for the Activity in the series on Raji [1], with Raji [2] and with Raji [4] were 12.7%, 30% and 100%, respectively. The EA activation relative to control in the series with Raji [3] was 80%. In series [6], the IC50 came to 0.449 µM.
On to `CO[C@H]1CC[C@@]2(C)[C@@H](CC[C@@]3(C)CC4=CC[C@H]5C(C)(C)[C@H](OC(=O)CN)CC[C@]5(C)[C@H]4CC[C@@H]32)C1(C)C`, for which the values for the Activity with Raji [1], in the series on Raji [2] and in the series with Raji [4] were 12%, 42.5% and 100%, respectively. In addition, the EA activation relative to control with Raji [3] is 80.3%. Moreover, in series [5], the viability at 1000 molar ratio turned out to be 60%. Also, the IC50 in series [6] was 0.449 µM.
As to `CO[C@@H]1CC[C@@]2(C)[C@@H](CC[C@@]3(C)CC4=CC[C@H]5C(C)(C)[C@H](OC(=O)CCC(=O)Oc6ccc(-c7coc8cc(O)cc(O)c8c7=O)cc6)CC[C@]5(C)[C@H]4CC[C@@H]32)C1(C)C`, the Activity worked out at 12.2% in the series on Raji [1], 45.9% in the series with Raji [2] and 100% with Raji [4]. Besides, in the series on Raji [3], the EA activation relative to control turned out to be 81%. Also, the viability at 1000 molar ratio in series [5] turned out to be 60%. For the same compound, the IC50 in series [6] amounted to 0.458 µM.
Take `CO[C@H]1CC[C@@]2(C)[C@@H](CC[C@@]3(C)CC4=CC[C@H]5C(C)(C)[C@H](OC(=O)CN6CCCCC6)CC[C@]5(C)[C@H]4CC[C@@H]32)C1(C)C`: the Activity with Raji [1] is 13.5%; in the series with Raji [2] it was 46.3%; in the series on Raji [4] it was 100%. Further, the EA activation relative to control with Raji [3] was 82%. In series [5], the viability at 1000 molar ratio turned out to be 60%. Further, in series [6], the IC50 is 0.46 µM.
On to `CO[C@H]1CC[C@@]2(C)[C@@H](CC[C@@]3(C)CC4=CC[C@H]5C(C)(C)[C@H](OC(=O)CC(C)(C)C(=O)O)CC[C@]5(C)[C@H]4CC[C@@H]32)C1(C)C`, for which the Activity in the series on Raji [1] was 0%; in the series with Raji [2], 28.5%; in the series with Raji [4], 90.3%. In the series on Raji [3], the EA activation relative to control worked out at 67%. The viability at 1000 molar ratio in series [5] came out at 60%. In series [6], the IC50 turned out to be 0.248 µM.
